Results taken from ChEMBL document CHEMBL1671840, “Design, Synthesis, and Preclinical Characterization of the Selective Androgen Receptor Modulator (SARM) RAD140” (ACS Med Chem Lett, 2011).
Activity calls are given as the source filed them. The rule behind the calls is not given here.

What was measured:
[1] = Oral bioavailability in rat; format: ADME, organism-based; conditions: in vivo
[2] = Half life in rat microsomes; format: ADME, Microsome
[3] = Half life in monkey microsomes; format: ADME, Macaca mulatta, Microsome; conditions: rhesus monkey
[4] = Half life in human microsomes; format: ADME, Microsome
[5] = Oral bioavailability in monkey; format: ADME, organism-based, Macaca mulatta; conditions: rhesus monkey, in vivo
Androgen receptor = target: T1, Androgen receptor (Homo sapiens, UniProt P10275); assay: Displacement of fluorescent-tagged R1881 from androgen receptor after 4 hrs by fluorometric assay
T1 sequence (P10275 whole entry): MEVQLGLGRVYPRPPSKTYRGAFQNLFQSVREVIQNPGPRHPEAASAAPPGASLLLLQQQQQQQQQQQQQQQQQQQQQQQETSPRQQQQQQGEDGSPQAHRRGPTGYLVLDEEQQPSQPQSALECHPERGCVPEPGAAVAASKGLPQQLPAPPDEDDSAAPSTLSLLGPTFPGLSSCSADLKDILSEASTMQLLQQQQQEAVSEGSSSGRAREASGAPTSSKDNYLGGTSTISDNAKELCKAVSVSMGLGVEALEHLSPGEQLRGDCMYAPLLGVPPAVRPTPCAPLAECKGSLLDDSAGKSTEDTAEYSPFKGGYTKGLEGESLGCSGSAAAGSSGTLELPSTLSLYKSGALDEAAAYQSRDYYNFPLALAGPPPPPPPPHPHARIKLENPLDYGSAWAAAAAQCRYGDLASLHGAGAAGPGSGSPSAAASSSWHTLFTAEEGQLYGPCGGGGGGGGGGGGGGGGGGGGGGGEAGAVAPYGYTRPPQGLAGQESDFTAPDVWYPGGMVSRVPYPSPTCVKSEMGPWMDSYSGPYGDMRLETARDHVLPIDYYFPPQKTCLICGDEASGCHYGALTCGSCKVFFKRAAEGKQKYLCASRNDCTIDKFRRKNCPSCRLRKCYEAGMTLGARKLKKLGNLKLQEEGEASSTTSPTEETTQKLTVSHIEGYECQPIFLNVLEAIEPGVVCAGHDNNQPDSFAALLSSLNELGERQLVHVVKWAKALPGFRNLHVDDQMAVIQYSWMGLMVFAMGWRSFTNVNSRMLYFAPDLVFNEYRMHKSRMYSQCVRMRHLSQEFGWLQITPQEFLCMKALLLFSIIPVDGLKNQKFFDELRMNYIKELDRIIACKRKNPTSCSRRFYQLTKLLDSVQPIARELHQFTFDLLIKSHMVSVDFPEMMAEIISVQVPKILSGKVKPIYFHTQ

Progesterone receptor = target: T2, Progesterone receptor (Homo sapiens, UniProt P06401); assay: Binding affinity to progesterone receptor
T2 sequence (P06401 whole entry): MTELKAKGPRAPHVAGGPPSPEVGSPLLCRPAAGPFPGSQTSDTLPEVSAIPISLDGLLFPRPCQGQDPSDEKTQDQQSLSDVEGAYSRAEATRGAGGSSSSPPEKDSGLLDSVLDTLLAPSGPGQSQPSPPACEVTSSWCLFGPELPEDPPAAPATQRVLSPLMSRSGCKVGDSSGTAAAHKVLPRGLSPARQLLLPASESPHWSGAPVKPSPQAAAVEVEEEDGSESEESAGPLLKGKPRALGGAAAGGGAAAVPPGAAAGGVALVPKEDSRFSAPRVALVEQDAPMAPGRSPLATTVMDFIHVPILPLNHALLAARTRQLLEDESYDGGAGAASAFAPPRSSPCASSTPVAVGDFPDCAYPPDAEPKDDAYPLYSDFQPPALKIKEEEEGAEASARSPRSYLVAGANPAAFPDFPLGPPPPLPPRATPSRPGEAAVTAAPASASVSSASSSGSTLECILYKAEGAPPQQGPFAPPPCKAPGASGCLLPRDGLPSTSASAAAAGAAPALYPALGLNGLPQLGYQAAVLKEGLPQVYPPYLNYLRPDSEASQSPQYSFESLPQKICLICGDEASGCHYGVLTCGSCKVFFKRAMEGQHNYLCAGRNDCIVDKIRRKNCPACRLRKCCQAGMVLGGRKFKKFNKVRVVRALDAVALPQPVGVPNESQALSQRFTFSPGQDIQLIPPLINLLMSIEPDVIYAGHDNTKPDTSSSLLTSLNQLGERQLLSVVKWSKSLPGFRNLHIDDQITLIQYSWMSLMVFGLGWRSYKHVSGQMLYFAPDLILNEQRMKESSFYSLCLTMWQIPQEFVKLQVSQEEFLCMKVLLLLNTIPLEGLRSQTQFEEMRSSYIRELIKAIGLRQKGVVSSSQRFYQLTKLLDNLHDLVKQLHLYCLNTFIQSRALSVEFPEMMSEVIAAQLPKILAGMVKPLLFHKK

Rattus norvegicus [6] = assay: Androgenic activity in young intact rat assessed as increase of prostate weight at 30 mg/kg, po qd for 11 days; format: functional, organism-based; parameters: dose 30 mg/kg; conditions: Prostate gland
Rattus norvegicus [7] = assay: Androgenic activity in young intact rat assessed as increase of levator ani bulbocavernosus muscle weight at 0.1 mg/kg, po qd for 11 days; format: functional, organism-based; parameters: dose 0.1 mg/kg; conditions: Muscle tissue
Rattus norvegicus [8] = assay: Androgenic activity in castrated immature rat assessed as increase of levator ani bulbocavernosus muscle weight at 0.03 mg/kg, po qd for 11 days; format: functional, organism-based; parameters: dose 0.03 mg/kg; conditions: Muscle tissue
Rattus norvegicus [9] = assay: Androgenic activity in castrated immature rat assessed as increase of levator ani bulbocavernosus muscle weight at 0.3 mg/kg, po qd for 11 days; format: functional, organism-based; parameters: dose 0.3 mg/kg; conditions: Muscle tissue
Rattus norvegicus [10] = assay: Androgenic activity in young intact rat assessed as increase of levator ani bulbocavernosus muscle weight at 0.3 mg/kg, po qd for 11 days; format: functional, organism-based; parameters: dose 0.3 mg/kg; conditions: Muscle tissue
Rattus norvegicus [11] = assay: Androgenic activity in young intact rat assessed as increase of levator ani bulbocavernosus muscle weight at 0.5 mg/kg, sc qd for 11 days; format: functional, organism-based; parameters: dose 0.5 mg/kg; conditions: Muscle tissue
Rattus norvegicus [12] = assay: Androgenic activity in young intact rat assessed as increase of prostate weight at 0.5 mg/kg, sc qd for 11 days; format: functional, organism-based; parameters: dose 0.5 mg/kg; conditions: Prostate gland
Cynomolgus monkey [13] = assay: Androgenic activity in cynomolgus monkey assessed as increase of body weight at 0.1 mg/kg, po qd for 28 days; format: functional, Macaca fascicularis
Procedure, shortened: (§1)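 Monkeys in groups of 3, grouped from day -21 and weighed at each time point. Oral dosing at 0.01, 0.1 or 1 mg/kg for 28 days, then 21 days off-dose. Each animal's weight change over the pre-dose weeks served as baseline; baseline-subtracted change from day -1 to day 29 was tested statistically.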

Cynomolgus monkey [14] = assay: Androgenic activity in cynomolgus monkey assessed as increase of body weight at 1 mg/kg, po qd for 28 days; format: functional, organism-based; parameters: dose 1 mg/kg; conditions: Macaca fascicularis; procedure, shortened: as §1
Cynomolgus monkey [15] = assay: Androgenic activity in cynomolgus monkey assessed as effect on lean tissue weight at up to 1 mg/kg, po qd for 28 days measured after 24 hrs of last post dose; format: functional, organism-based; parameters: dose 1 mg/kg; conditions: Macaca fascicularis
Procedure, shortened: (§2)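 Monkeys, 3 per group, dosed orally at 0.01, 0.1 or 1 mg/kg for 28 days. DEXA scans on day -2 and day 29 gave fat and lean tissue mass. Mean change per group, with SD.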

Cynomolgus monkey [16] = assay: Androgenic activity in cynomolgus monkey assessed as effect on fat mass at up to 1 mg/kg, po qd for 28 days measured after 24 hrs of last post dose; format: functional, organism-based; parameters: dose 1 mg/kg; conditions: Macaca fascicularis; procedure, shortened: as §2

SMILES | bioavailability [1] [%] | half-life [2] [h] | half-life [3] [h] | half-life [4] [h] | bioavailability [5] [%] | Ki (Androgen receptor) [nM] | IC50 (Progesterone receptor) [nM] | Activity (Rattus norvegicus [6]) | Activity (Rattus norvegicus [7]) | Activity (Rattus norvegicus [8]) | Activity (Rattus norvegicus [9]) | Activity (Rattus norvegicus [10]) | Activity (Rattus norvegicus [11]) | Activity (Rattus norvegicus [12]) | Activity (Cynomolgus monkey [13]) [%] | Activity (Cynomolgus monkey [14]) | Activity (Cynomolgus monkey [15]) | Activity (Cynomolgus monkey [16])
Cc1c(N[C@@H](c2nnc(-c3ccccc3)o2)[C@H](C)O)ccc(C#N)c1Cl | < 5 |  |  |  |  |  |  |  |  |  |  |  |  |  |  |  |  | 
Cc1c(N[C@@H](c2nnc(-c3ccc(C#N)cc3)o2)[C@H](C)O)ccc(C#N)c1Cl [RAD-140] | 27 | > 2 | > 2 | > 2 | 65 | 7 | 750 | inactive | Active | Active | Active | Active | Active | Active | 10 | Active | inactive | inactive
